Measurements reported in ChEMBL document CHEMBL1799919, “Design, synthesis, biological evaluation, and structure-activity relationships of substituted phenyl 4-(2-oxoimidazolidin-1-yl)benzenesulfonates as new tubulin inhibitors mimicking combretastatin A-4” (J Med Chem, 2011).
Calls of active or inactive are those of the source. The rule behind the calls is not given here.

Key:
HT-29 = assay: Antiproliferative activity against human HT-29 cells after 48 hrs by sulforhodamine B assay; assay type: functional, cell-based; details: HT-29, 48 h
M21 [1] = assay: Antiproliferative activity against human M21 cells after 48 hrs by sulforhodamine B assay; assay type: functional, cell-based; details: M21, 48 h
MCF7 = assay: Antiproliferative activity against human MCF7 cells after 48 hrs by sulforhodamine B assay; assay type: functional, cell-based; details: MCF7, 48 h
M21 [2] = assay: Cell cycle arrest in human M21 cells assessed as accumulation at G0/G1 phase at 5 times IC50 after 24 hrs using propidium iodide staining by flow cytometric analysis (reference value: 61%); assay type: functional
M21 [3] = assay: Cell cycle arrest in human M21 cells assessed as accumulation at S phase at 5 times IC50 after 24 hrs using propidium iodide staining by flow cytometric analysis (reference value: 30%); assay type: functional
M21 [4] = assay: Cell cycle arrest in human M21 cells assessed as accumulation at G2/M phase at 5 times IC50 after 24 hrs using propidium iodide staining by flow cytometric analysis (reference value: 9%); assay type: functional
MDA-MB-231 [5] = assay: Displacement of N,N'-ethylenebis(iodoacetamide) from colchicine-binding site of beta-tubulin in human MDA-MB-231 cells at 1000 times IC50 preincubated for after 2 hrs before N,N'-ethylenebis(iodoacetamide) addition measured after 1.5 hrs by chemiluminescence assay; assay type: cell-based
In short: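 EBI (100 μM final) added for 1.5 h at 37 °C; controls received 0.5% DMSO. Lysates (20 μg protein) run on 10% SDS-PAGE and blotted with anti-β-tubulin (TUB 2.1). β-tubulin–EBI adduct band detected by ECL.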

CHO = assay: Antiproliferative activity against CHO cells after 48 hrs by sulforhodamine B assay; assay type: functional, cell-based; details: Cricetulus griseus
K562 = assay: Antiproliferative activity against human K562 cells after 48 hrs by sulforhodamine B assay; assay type: functional, cell-based; details: K562, 48 h
L1210 = assay: Antiproliferative activity against mouse L1210 cells after 48 hrs by sulforhodamine B assay; assay type: functional, cell-based; details: L1210, 48 h
[6] = Antiproliferative activity against mouse P388D1 cells after 48 hrs by sulforhodamine B assay; assay type: functional, cell-based; details: P388D1, 48 h
[7] = Antiproliferative activity against mouse B16F0 cells after 48 hrs by sulforhodamine B assay; assay type: functional, cell-based; details: B16F0, 48 h
DU-145 = assay: Antiproliferative activity against human DU145 cells after 48 hrs by sulforhodamine B assay; assay type: functional, cell-based; details: DU-145, 48 h
HT-1080 [8] = assay: Antiproliferative activity against human HT1080 cells after 48 hrs by sulforhodamine B assay; assay type: functional, cell-based; details: HT-1080, 48 h
MDA-MB-231 [9] = assay: Antiproliferative activity against human MDA-MB-231 cells after 48 hrs by sulforhodamine B assay; assay type: functional, cell-based; details: MDA-MB-231, 48 h
SK-OV-3 = assay: Antiproliferative activity against human SKOV3 cells after 48 hrs by sulforhodamine B assay; assay type: functional, cell-based; details: SK-OV-3, 48 h
CCRF-CEM = assay: Antiproliferative activity against human CEM cells after 48 hrs by sulforhodamine B assay; assay type: functional, cell-based
CHO-TAX 5-6 [10] = assay: Antiproliferative activity against paclitaxel-resistant CHO-TAX 5-6 cells after 48 hrs by sulforhodamine B assay; assay type: functional, cell-based; details: Cricetulus griseus, CHO-TAX 5-6, 48 h
CHO-TAX 5-6 [11] = assay: Resistant ratio of IC50 for paclitaxel-resistant CHO-TAX 5-6 cells to IC50 for CHO cells; assay type: functional, Cricetulus griseus
In short: (§1)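 Ratio of the IC50 in the resistant line (CEM-VLB, CHO-TAX 5-6 or CHO-VV 3-2) to the IC50 in its parental line (CEM or CHO).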

[12] = Antiproliferative activity against multidrug-resistant human CEM/VLB cells after 48 hrs by sulforhodamine B assay; assay type: functional
CEM-VLB = assay: Resistant ratio of IC50 for multidrug-resistant human CEM-VLB cells to IC50 for human CEM cells; assay type: functional; in short: as §1
M21 [13] = assay: Disruption of cytoskeleton microtubule structure of human M21 cells at 5 times IC50 after 16 hrs by indirect immunofluorescence assay; assay type: functional, cell-based
In short: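 Fixed in 3.7% formaldehyde, permeabilized with saponin, and stained with anti-β-tubulin (TUB 2.1), Alexa-488 secondary and DAPI. Microtubule structure scored by fluorescence microscopy.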

HT-1080 [14] = assay: Antivasculogenic activity against human HT1080 cells xenografted in chicken chorioallantoic membrane assessed as inhibition of tumor growth at 3 ug per egg, iv measured on day 14 by CAM assay; assay type: functional
[15] = Toxicity against fertilized chicken embryo assessed as mortality at 3 ug per egg, iv by CAM assay; assay type: organism-based, Gallus gallus; details: in vivo, read-out: Activity
In short: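 Fertilized chicken eggs incubated 10 days with automatic turning, then static. HT-1080 cells (3.5 × 10^5 cells/egg) grafted onto exposed CAM. On day 11, drug in DMSO diluted into cremophor/ethanol/PBS (6.25/6.25/87.5 v/v) excipient, DMSO below 0.5%, 100 μL injected iv into 10-12 eggs. Eggs incubated to day 17, dead embryos counted. Untreated eggs used for normalization. Two independent experiments, at least 10 eggs each.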

CHO-VV 3-2 = assay: Antiproliferative activity against colchicine- and vinblastine-resistant CHO-VV 3-2 cells after 48 hrs by sulforhodamine B assay; details: Cricetulus griseus, CHO-VV 3-2, 48 h

SMILES	IC50 (HT-29) [nM]	IC50 (M21 [1]) [nM]	IC50 (MCF7) [nM]	Activity (M21 [2]) [%]	Activity (M21 [3]) [%]	IC50 (CHO) [nM]	IC50 (K562) [nM]	IC50 (L1210) [nM]	IC50 [6] [nM]	IC50 [7] [nM]	IC50 (DU-145) [nM]	IC50 (HT-1080 [8]) [nM]	IC50 (MDA-MB-231 [9]) [nM]	IC50 (SK-OV-3) [nM]	IC50 (CCRF-CEM) [nM]	IC50 (CHO-TAX 5-6 [10]) [nM]	Ratio IC50 (CHO-TAX 5-6 [11])	IC50 [12] [nM]	Ratio IC50 (CEM-VLB)	IC50 (CHO-VV 3-2) [nM]	further results
CCOc1cccc(OS(=O)(=O)c2ccc(N3CCNC3=O)cc2)c1	18	12	19	2	20	32	18	19	20	65	72	34	55	42	20	12	0.38	32	1.6	39	Activity (M21 [4]): 78%; inhibition (MDA-MB-231 [5]): Active; Activity (M21 [13]): Active; Activity (HT-1080 [14]): Active; mortality [15]: 13%
O=C1NCCN1c1ccc(S(=O)(=O)Oc2cccc(Cl)c2)cc1	15	9.2	13	2	19	18	16	17	19	46	58	19	45	22	17	9.3	0.52	20	1.2	20	Activity (M21 [4]): 79%; inhibition (MDA-MB-231 [5]): Active; Activity (M21 [13]): Active; Activity (HT-1080 [14]): 46%; mortality [15]: 0%
O=C1NCCN1c1ccc(S(=O)(=O)Oc2cc(Cl)cc(Cl)c2)cc1	10	8.2	18	1	20	17	7.2	9.6	7.4	41	66	18	26	16	16	6.1	0.36	19	1.2	20	Activity (M21 [4]): 79%; inhibition (MDA-MB-231 [5]): Active; Activity (M21 [13]): Active; Activity (HT-1080 [14]): inactive; mortality [15]: 29%
O=C1NCCN1c1ccc(S(=O)(=O)Oc2ccc(F)cc2)cc1	120	89	170	51	21	230	180	140	240	250	550	190	360	210	200	86	0.37	270	1.4	260	Activity (M21 [4]): 28%; inhibition (MDA-MB-231 [5]): Active; Activity (M21 [13]): Active; Activity (HT-1080 [14]): inactive; mortality [15]: 29%
O=C1NCCN1c1ccc(S(=O)(=O)Oc2cccc(I)c2)cc1	11	10	18	2	21	17	14	19	18	30	57	19	48	23	17	8.9	0.52	18	1.1	20	Activity (M21 [4]): 77%; inhibition (MDA-MB-231 [5]): Active; Activity (M21 [13]): Active; Activity (HT-1080 [14]): Active; mortality [15]: 43%
CC(=O)O[C@H]1C(=O)[C@@]2(C)[C@H]([C@H](OC(=O)c3ccccc3)[C@]3(O)C[C@H](OC(=O)[C@H](O)[C@@H](NC(=O)c4ccccc4)c4ccccc4)C(C)=C1C3(C)C)[C@]1(OC(C)=O)CO[C@@H]1C[C@@H]2O [PACLITAXEL]	–	–	–	–	–	170	0.71	0.4	35	28	1.3	0.15	–	2.6	0.27	520	–	–	–	140	–
COc1cc2c(c(OC)c1OC)-c1ccc(OC)c(=O)cc1[C@@H](NC(C)=O)CC2 [COLCHICINE]	–	–	–	–	–	220	6.8	6.9	28	13	–	1.1	2.9	2.1	7.9	140	–	360	–	620	–
CC[C@]1(O)C[C@@H]2CN(CCc3c([nH]c4ccccc34)[C@@](C(=O)OC)(c3cc4c(cc3OC)N(C)[C@H]3[C@@](O)(C(=O)OC)[C@H](OC(C)=O)[C@]5(CC)C=CCN6CC[C@]43[C@@H]65)C2)C1 [VINBLASTINE]	–	–	–	–	–	17	0.36	0.16	1.8	0.099	0.063	0.099	0.12	0.039	0.38	6.9	0.41	600	1579	66	–
